Source: PubChem BioAssay (several laboratories)
core dimer inh: blocks dimerization of HCV core protein; TR-FRET GST/Flag-core106 dimerization, 1536-well; AID 1899; inhibition, % at 5 µM; actives 0.33% (n = 300,000);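 active = inhibition above the mean of all tested compounds plus 3 SD, set per screening campaign, cut at about 45% in these data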
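test system = GST/Flag-tagged HCV core106 proteins | probe or stimulus = Eu donor and XL665 acceptor anti-tag antibodies | times = compound-protein-antibody incubation 4 h at 22.5 °C | signal = TR-FRET, excitation 340 nm, emission 617 and 671 nm | measure = percent inhibition of core106 dimerization signal | controls = wells lacking GST-core106 and wells with excess unlabelled core106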
ALR inh: inhibitors of human sulfhydryl oxidase ALR. P55789. purified ALR, DTT oxidation, H2O2 HRP-luminol luminescence. inhibition, % (concentration not given with the values). actives 3.8% (n = 290,000). AID 485317;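 active = mean replicate inhibition above about 79%, with every replicate also reaching it, limit read from the data; inconclusive = only one of the two criteria met; inactive = mean below limit and not every replicate reaching it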
Target sequence (P55789 whole entry, looked up): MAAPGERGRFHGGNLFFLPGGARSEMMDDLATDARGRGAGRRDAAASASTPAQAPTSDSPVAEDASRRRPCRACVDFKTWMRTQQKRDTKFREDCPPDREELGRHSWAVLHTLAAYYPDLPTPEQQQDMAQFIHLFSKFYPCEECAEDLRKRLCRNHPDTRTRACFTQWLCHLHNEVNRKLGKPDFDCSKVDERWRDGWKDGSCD
HSF-1 act: increases HSF-1 driven luciferase reporter signal. activation, % at 9 µM. NIH3T3-HGL HSF-1 luciferase reporter, MG132, 8 h; 100% = twice DMSO control signal. actives 1.7% (n = 300,000);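 active = mean replicate activation of at least 50% with a set share of replicates each reaching 50%; inconclusive = only one of those two conditions met; inactive = mean below 50% and too few replicates reaching it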;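 note: 0% = median of the neutral control wells and 100% = twice that signal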
PHOSPHO1 block: inhibitors of human PHOSPHO1 phosphatase. Q8TCT1. actives 1.1% (n = 290,000). AID 1565. inhibition, % at 13.3 µM. recombinant PHOSPHO1, absorbance phosphatase assay; in the data active = inhibition above about 60%
Target sequence (Q8TCT1 whole entry, looked up): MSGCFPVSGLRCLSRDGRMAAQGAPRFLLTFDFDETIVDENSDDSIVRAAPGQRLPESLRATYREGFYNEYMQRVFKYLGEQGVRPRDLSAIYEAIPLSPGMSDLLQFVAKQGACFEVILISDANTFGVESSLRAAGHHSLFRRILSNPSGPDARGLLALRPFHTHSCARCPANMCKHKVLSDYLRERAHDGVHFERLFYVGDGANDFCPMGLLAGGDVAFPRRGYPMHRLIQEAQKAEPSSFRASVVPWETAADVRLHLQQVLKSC
AI-2 QS modul: modulates the Vibrio harveyi AI-2 quorum sensing system. Vibrio harveyi JMH597 AI-2 luminescence/OD600 ratio, 9 h; active compounds read low; strain lacks LuxN and CqsS sensors; 0 = neutral-control median. activity change, % at 7.5 µM. actives 0.4% (n = 300,000). AID 2094; in the data active = activity change below about -75%, passing the limit was not always enough; inconclusive = no clear call, values can overlap the other calls;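 note: luminescence divided by OD600 gain over 9 h not by final OD600 alone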
HSF1 inh: HSF1 inhibition | activity change, negative = inhibition, % at 7.5 µM (by protocol) | actives 0.77% (n = 300,000) | AID 2098 | NIH3T3-HGL HSE-luciferase, MG132-induced, luminescence 8 h; active compounds read low;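 active = more than half of replicate wells show activity change below -50%, luminescence cut by over half; inconclusive = some wells, but at most half, below -50%; inactive = no replicate well below -50%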;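 note: luciferase reports HSF-1 transcriptional activity via heat shock element; 0% = median of DMSO wells and -100% = zero luminescence signal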
* hit, by the source's call; ? = inconclusive; . = no result shown. Only some compounds are listed: those with a hit (about 6.8% of all), similar ones and a draw of the others.

SMILES	core dimer inh	ALR inh	HSF-1 act	PHOSPHO1 block	AI-2 QS modul	HSF1 inh
CCCC(=O)NC(=S)Nc1ccc(N2CCN(C(=O)c3cccs3)CC2)cc1	0.7	18.2	-1.2	32.5	39.0	-4.9
O=C(COc1ccccc1)NNc1nc2ccccc2s1	1.4	99.2*	-41.4	36.8	1.3	-33.9
Cc1sc2nc(SCC(=O)c3cc(C)n(CC4CCCO4)c3C)n(C(C)C)c(=O)c2c1C (stereo not drawn)	7.8	.	11.9	78.9*	1.3	2.5
Clc1ccccc1CSc1ncn(-c2ccccc2)n1	-0.2	-3.4	67.4*	8.0	-24.9	42.1
O=C(N/N=C/c1cc([N+](=O)[O-])ccc1O)c1ccncc1	-3.4	-2.3	-61.1	12.1	-90.6*	-54.3*
CCOC(=O)c1ccc(NC(=O)CCS(=O)(=O)c2ccc(Br)s2)cc1	8.1	1.4	116.6*	-15.9	8.3	47.8
O=C(O)c1ccc(N2C(=O)CC(N3CCN(c4ccc(Cl)cc4)CC3)C2=O)cc1 (stereo not drawn)	7.7	22.9	0.0	29.5	10.5	-3.4
O=C1CC(c2ccc(Cl)c([N+](=O)[O-])c2)c2ccc3ccccc3c2N1 (stereo not drawn)	14.9	2.4	-72.3	18.6	14.0	-64.8*
CC1(C)Cc2c(sc3ncnc(NN)c23)CO1	-9.7	-2.6	-7.9	24.1	-7.6	-8.9
CC(C)c1nnc(NC(=O)c2nc(S(=O)(=O)Cc3ccccc3)ncc2Cl)s1	-3.0	97.9*	-86.9	49.6	-21.9	-85.9*
O=C(CN1C(=O)c2ccccc2S1(=O)=O)c1cccc(Br)c1	4.3	0.8	-35.9	22.6	22.3	-35.4
Cc1ccc(Sc2ccc(NC(=O)CCl)cc2)cc1C	-5.5	98.3*	-12.3	-2.5	35.8	-4.3
CC(C)CC(C(=O)Nc1cccc(O)c1)N1C(=O)c2ccccc2C1=O (stereo not drawn)	10.0	.	-67.4	18.3	18.3	-59.0*
CCOc1cc(/C=N/NC(=O)c2cccnc2)ccc1OC(=O)c1ccco1	-3.2	19.4	10.7	-24.8	25.0	2.6
CC(=O)Nc1ccc(/C=C/C(=O)c2ccc3c(c2)OCCO3)cc1	9.1	6.8	35.6	36.0	10.1	1.6
COc1ccc(OC)c(Nc2nc(-c3sc(NC(=O)c4ccccc4)nc3C)cs2)c1	11.4	-25.3	14.8	33.8	14.3	13.1
Cc1ccc(C(=O)NC(=S)NCc2ccccc2)cc1Br	-6.6	-7.9	-0.9	.	25.7	-2.7
Cc1ccc(S(=O)(=O)c2ccc(NN)cc2)cc1	.	.	.	16.8	.	.
C/C(CC1CC(COCC(C)C)OC1=O)=N\Nc1nc(-c2ccccc2)cs1 (stereo not drawn)	33.5	97.7*	-4.2	9.7	17.5	-7.1
CC1Cc2ccccc2N1C(=O)CSc1nc2ccccc2s1 (stereo not drawn)	15.1	0.1	55.7*	-14.7	10.6	19.2
C/C(=N\Nc1nc(-c2cc(C)ccc2C)cs1)c1cc2c(ccc3ccccc32)oc1=O	60.8*	.	10.6	-29.3	16.8	3.3
Cc1nc(N2CCN(c3ccccc3O)CC2)c2c(-c3ccccc3)csc2n1	26.0	20.4	-3.5	14.6	7.6	-10.1
COc1cc(C(=O)NNC(=O)/C=C/c2ccccc2)cc(OC)c1OC	.	-3.7	.	.	.	.
CCN(CCNC(=O)CN1CCN(Cc2ccc(Cl)cc2)C1=O)c1ccccc1	-0.1	98.3*	69.7*	25.7	4.8	48.6
CC1CCN(c2nc(N(C)c3ccccc3)nc(N)c2[N+](=O)[O-])CC1	-1.2	1.7	67.2*	14.6	12.7	27.3
SMILES	core dimer inh	ALR inh	HSF-1 act	PHOSPHO1 block	AI-2 QS modul	HSF1 inh
O=C(COC(=O)CCN1C(=O)/C(=C\C=C\c2ccccc2)SC1=S)Nc1cc(F)ccc1F	59.7*	5.2	-7.3	22.6	11.8	0.3
CC1CCN(C(=O)CSc2nc3ccccc3s2)CC1	-1.0	98.7*	53.7*	42.3	-32.5	29.7
CCOc1ccc(CCNC(=O)CCNC(=O)c2ccccc2Cl)cc1OCC	-6.8	-6.6	-3.6	4.2	7.3	-7.4
Cc1ccccc1OCc1nc(-c2cccnc2)no1	1.8	61.3	47.1	-5.7	-47.8	16.9
COc1cccc(C(=O)C2CCCN(Cc3cccc(-n4nc(C)cc4C)c3)C2)c1 (stereo not drawn)	13.5	-8.1	-2.5	58.4	4.4	5.1
COc1ccc(-c2n[nH]c(=S)n2-c2ccc3c(c2)OCCO3)cc1	-2.1	91.0*	12.6	18.6	22.1	11.0
C[C@@H]1NC(=O)N[C@@H]1CCCCCC(=O)O	3.4	-10.2	-1.0	.	8.6	-2.2
Cc1ccc(-n2cc(CN3CCN(Cc4nccn4C)CC3)c(-c3cccc(C)c3)n2)cc1	-4.3	-33.8	51.2*	28.3	7.6	27.7
N#CC1=C2SCN(Cc3ccccc3)CN2C(=O)CC1c1ccccc1F (stereo not drawn)	7.6	-25.0	-1.3	82.8*	20.1	7.3
COc1ccc(N2C(=O)CS(=O)C(c3ccccc3)C2=O)cc1 (stereo not drawn)	-1.9	98.3*	36.9	-94.7	-13.7	15.9
O=C(c1ccco1)N1CCN(c2ccc(S(=O)(=O)N3CCCC3)cc2)CC1	1.6	-2.5	1.1	-2.2	18.8	-13.6
c1ccc(Cn2c(CNc3nc4ccccc4n3CCN3CCOCC3)nc3ccccc32)cc1	4.1	2.2	20.0	-24.9	24.0	5.2
CCC1(c2ccccc2)NC(=S)N(c2ccc(C)c(C)c2)N1 (stereo not drawn)	-1.8	.	52.0*	21.3	6.3	20.7
O=C(Nc1cccc(S(=O)(=O)N2CCOCC2)c1)c1ccc2ccccc2n1	-2.6	-0.8	3.8	39.0	13.1	3.0
COc1ccc(C(=O)[C@@H]2CC[C@](C)(C(=O)O)C2(C)C)cc1	6.5	.	3.5	.	14.5	-1.9
COc1ccccc1OCCn1cc(/C=N/NC(=O)c2ccncc2)c2ccccc21	0.6	-9.2	16.5	60.5*	16.0	0.4
Cc1cccc(NC(=S)/N=C(\N)Nc2nc(C)c3ccc(C)cc3n2)c1	48.4*	-14.4	37.0	25.8	10.6	11.2
COc1cc2c(-c3ccccc3)c(C)oc2cc1/C=N/NC(N)=S	27.1	-4.0	-10.0	.	4.1	-4.9
N#Cc1nc(-c2ccccc2F)oc1NCc1cccc2c1OCO2	2.8	8.7	1.1	17.6	-87.0*	1.0
Cc1cc(N)c(NC2=CC(=O)CC(C)(C)C2)cc1C	-5.8	98.5*	7.0	32.3	-4.0	8.3
CCN1C(=O)CC(N2CCC(Nc3ccc(OC)cc3)CC2)C1=O (stereo not drawn)	-6.9	98.3*	.	0.9	.	.
